# dFosB act-1: mouse delta FosB homodimer activation; P13346; purified delta FosB, TAMRA-CDK5 oligo fluorescence polarization; percent of positive-control signal above neutral wells; activation, % at 25 µM; 340,000 tested, 0.99% active; AID 493131;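 active = mean activation above about 17%, with every replicate also reaching it, limit read from the data, passing the limit was not always enough; inconclusive = only one of the two conditions met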
# Target sequence (P13346 whole entry, looked up): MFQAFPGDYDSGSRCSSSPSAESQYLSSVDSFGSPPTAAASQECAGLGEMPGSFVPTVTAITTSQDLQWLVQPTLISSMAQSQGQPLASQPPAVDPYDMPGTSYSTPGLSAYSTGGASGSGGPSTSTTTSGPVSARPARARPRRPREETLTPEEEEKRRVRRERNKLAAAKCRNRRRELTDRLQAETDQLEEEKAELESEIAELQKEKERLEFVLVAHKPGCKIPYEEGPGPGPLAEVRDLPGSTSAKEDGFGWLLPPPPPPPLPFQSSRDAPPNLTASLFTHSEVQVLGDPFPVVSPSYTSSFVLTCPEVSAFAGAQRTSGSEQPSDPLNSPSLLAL
# SR-BI HDL uptake: mouse SR-BI HDL lipid transfer inhibition; ldlA[mSR-BI] CHO cells, DiI-HDL uptake fluorescence, 3 h; inhibition, % at 12.5 µM; 320,000 tested, 0.96% active; Q61009;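 active = mean replicate inhibition of at least 70% and a set share of replicates each scoring 70 or more; inconclusive = meets just one of the two criteria; inactive = fails both criteria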
# CDK5 inh: inhibitors of human CDK5/p35 kinase; Recombinant CDK5/p35, ADP-Glo luminescence, 60 min; inhibition, % at 10 µM; 330,000 tested, 0.01% active;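 active = highest replicate inhibition of at least 50% and at least 75% of replicates reaching 50%; inconclusive = only one of the two criteria met; inactive = both criteria failed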
# SR-BI DiI-HDL act: SR-BI HDL lipid transfer activation; activation, % at 12.5 µM; 320,000 tested, 0.096% active; CHO ldlA[mSR-BI] cells, DiI-HDL uptake fluorescence, 3 h; 100 = double the neutral-control signal; AID 504775;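 active = mean replicate activation of at least 60% and every replicate at or above 60%; inconclusive = mean or all-replicate condition met, but not both; inactive = mean below 60% and not all replicates reaching 60%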
#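 System: LDL receptor-deficient CHO ldlA cells overexpressing murine SR-BI | Timing: 3 h uptake period with compound, 37 °C | Medium: HEPES-buffered (25 mM, pH 7.4) F12 plus 0.5% BSA | Dosing: Single-point compound dose | Signal: Bottom-read fluorescence, 550/595 nm | Read-out: Retained DiI signal reflecting DiI-HDL uptake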
# dFosB act-2: enhances mouse delta FosB homodimer binding to DNA | AID 588690 | purified delta FosB, TAMRA-CDK5 oligo fluorescence polarization; normalised: neutral wells 0, positive control 100 | 2,400 tested, under 10 active | activation, % at 24.9 µM | shares compounds with dFosB act-1;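 active = highest replicate activation at or above 34% and every replicate reaching that threshold; inconclusive = meets only one of the two criteria; inactive = meets neither criterion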;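 note: higher polarization means more probe DNA bound by delta FosB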
# Numbers stand for hits; n = inactive; u = inconclusive; x = not tested or not shown. This is a sample that favours compounds with a hit; in the whole collection about 2% have one here.
SMILES,dFosB act-1,SR-BI HDL uptake,CDK5 inh,SR-BI DiI-HDL act,dFosB act-2
COc1ccc2c(c1)c(CC(=O)Nc1ccc(C)cc1)c(C)n2C(=O)c1ccc(Cl)cc1,21,n,n,n,n
Cc1ccccc1NC(=O)Cc1nc(COC(=O)c2cccc(C)c2O)cs1,n,n,n,n,x
Cc1cccc(C(=O)NNC(=O)CSc2nnc(C3CC3)n2C)c1,n,x,n,x,x
COc1cccc(NC(=O)CN(C)C(=O)c2ccc(-c3ccccc3Cl)o2)c1,n,n,n,n,x
O=C(N/N=C\C=C\c1ccc(Br)cc1)c1ccc2c(c1)OCO2,24,n,n,n,n
O=C(N/N=C/c1ccc2c(c1)OCO2)c1ccc(NC(=O)c2ccc(F)cc2)cc1,103,x,n,x,n
COc1ccc(S(=O)(=O)N2CCOCC2)cc1NC(=O)COc1cccnc1[N+](=O)[O-],n,n,n,n,x
CCN1C(=O)C(=O)N(CC(=O)N2CCN(c3ccccc3)CC2)C1=O,n,n,n,n,x
Cc1nc(NC(=O)CSc2ccc(-c3nc4ccccc4[nH]3)cn2)sc1C,47,n,n,n,n
O=C(COc1ccccc1)Nc1cccc(S(=O)(=O)N2CCCC2)c1,n,n,n,n,x
O=C(Nc1cc(S(=O)(=O)Nc2ccccc2Cl)ccc1O)c1cc2c(s1)CCCC2,32,x,n,x,n
CCCNc1c(NS(=O)(=O)c2ccc3c(c2)CCCC3)c(=O)oc2ccccc12,60,n,n,n,n
Cc1ccc2nc(NC(=O)c3ccc4ncsc4c3)sc2c1,22,n,n,n,n
CCOc1cc(C(=O)NCc2ccccc2)ccc1OCC(=O)N1CCOCC1,n,n,n,n,x
COc1ccc(C=NNc2ccc([N+](=O)[O-])cc2S(=O)(=O)Nc2ccccc2C(=O)O)cc1OC,n,n,n,n,x
COc1cc2c(cc1NC(=O)CSc1ccc(C)cc1)oc1ccccc12,n,n,n,n,x
Cn1nnnc1Sc1ncnc2scc(-c3cccs3)c12,n,n,n,n,x
COc1cc(C(=O)Nc2ccc(Oc3ncnc4sc(-c5ccccc5)cc34)cc2)cc(OC)c1OC,68,n,n,n,n
C=CS(=O)(=O)N(Cc1ccccc1Br)[C@H](CO)CC(C)C,n,n,n,n,x
Cc1nc2c(sc(=S)n2Cc2ccco2)c(=O)n1CC(=O)Nc1ccccc1F,82.7,n,n,n,n
Cc1ccc(OCCC(=O)N(CCC(C)C)c2c(N)n(Cc3ccccc3)c(=O)[nH]c2=O)cc1,24,n,n,n,n
CC(C)CC(NC(=O)C(Cc1ccc(OCc2ccccc2)cc1)NC(=O)OC(C)(C)C)C(N)=O (stereo not drawn),30,n,n,n,n
Cc1cccc(C)c1N(C(=O)c1ccco1)C(C(=O)NC1CCCC1)c1ccncc1 (stereo not drawn),n,x,n,x,x
COC(=O)c1ccc(NC(=O)C(=O)c2c[nH]c3ccccc23)cc1,72,n,n,n,n
Cc1n[nH]c(C)c1S(=O)(=O)N1CCCC(C(=O)O)C1 (stereo not drawn),n,n,n,n,x
SMILES,dFosB act-1,SR-BI HDL uptake,CDK5 inh,SR-BI DiI-HDL act,dFosB act-2
Cc1ccc(Nc2nc(N)nc(CSc3nc4ccccc4s3)n2)cc1,53,n,n,n,n
CCOc1ccc(CCNC(=O)c2nnn(CC(=O)Nc3ccccc3C)c2N)cc1OCC,n,n,n,n,x
CC12CCC(=O)N1C(C(=O)NNC(=O)COc1ccccc1F)CS2 (stereo not drawn),n,n,n,n,x
CC(C)CCNC(=O)CCC(=O)NNc1nc2ccccc2c2nc(-c3ccccc3)nn12,56,n,n,n,n
CCCCOc1ccccc1NC(=O)Cn1c(-c2nonc2N)nc2ccccc21,73.6,n,n,n,n
Nc1ccccc1SC1CC(=O)N(c2ccc3c(c2)OCO3)C1=O (stereo not drawn),n,n,n,n,x
O=C(/C=C/c1ccccc1)NC(NC(=S)Nc1ccc(Cl)cc1)C(Cl)(Cl)Cl (stereo not drawn),24,n,n,n,n
NC(=O)NC(=O)COC(=O)c1sc2ccccc2c1Cl,43,n,n,n,n
O=C(Nc1c(-c2ccccc2)nc2ncccn12)c1cc2ccccc2oc1=O,38.3,n,n,n,n
COc1ccc(OC)c(NC(=O)C2CCN(C(=O)C3CC(=O)N(c4ccc(C)cc4)C3)CC2)c1 (stereo not drawn),n,x,n,x,x
O=C(O)CCCCCCCCc1cn(CCc2c[nH]c3ccccc23)nn1,n,n,n,n,x
CCN(CC)C(=O)COc1coc(CN2CCN(c3ccccc3)CC2)cc1=O,n,n,n,n,x
CCc1cc2c(=O)c(-c3ccc4c(c3)OCCO4)coc2c(CN2CCCCC2C)c1O (stereo not drawn),n,n,n,n,x
Nc1nonc1-c1nc2ccccc2n1CC(=O)N/N=C\c1ccc(-c2ccc(Cl)cc2)o1,34.7,n,n,n,n
CCOC(=O)c1cnc2cc(F)c(F)cc2c1N1CCN(C)CC1,n,n,n,n,x
Cc1ccc(S(=O)(=O)N(C)c2ccc(OC(=O)CN3C(=O)NC4(CCCC4)C3=O)cc2)cc1C,25,n,n,n,n
CN([C@@H](Cc1ccc(OS(=O)(=O)c2cccc3cnccc23)cc1)C(=O)N1CCN(c2ccccc2)CC1)S(=O)(=O)c1cccc2cnccc12,21,n,n,n,n
COc1ccc(/C=C/C(=O)OCC(=O)c2ccc[nH]2)cc1,n,n,n,n,x
COc1ccc(/C=N/NC(=O)c2ccccc2)cc1CN1CCN(c2ccc(F)cc2)CC1,n,n,n,n,x
C=CCNC(=O)c1ccc(Cn2c(=S)[nH]c3cc4c(cc3c2=O)OCO4)cc1,34,n,n,n,n
CC(C)(C)c1cc(C(=O)N/N=C/c2ccc(F)cc2)n(-c2ccccc2)n1,n,n,n,n,x
CN(CC(=O)Nc1ccccc1Cl)C(=O)COC(=O)c1ccc(-c2ccc(O)cc2)cc1,45,n,n,n,n
COc1ccc2c(Cl)c(C(=O)N/N=C/c3ccc4c(c3)OCO4)sc2c1,34,x,n,x,n
CC1CN(S(=O)(=O)c2cccc(C(=O)NCCc3ccc(S(N)(=O)=O)cc3)c2)CC(C)O1 (stereo not drawn),n,n,n,n,x
O=C(COc1ccccc1F)Nc1ccccc1C(=O)NC1CC1,n,n,n,n,x
Cc1ccc(C2(C)NC(=O)N(CC(=O)NC(=O)NC(C)(C)C)C2=O)cc1 (stereo not drawn),n,n,n,n,x
COc1ccc(CCNC(=O)Cn2c(-c3nonc3N)nc3ccccc32)cc1OC,n,n,n,n,x
CN(C)C1=NCCN1CC1CCCC1,n,n,n,n,x

# Source: PubChem
